Data on 13 molecules can be found in ChEMBL document CHEMBL1150387, “Development and experimental validation of a docking strategy for the generation of kinase-targeted libraries” (J Med Chem, 2008).

In assay [1] the target is T1, Tyrosine-protein kinase JAK3 (Homo sapiens) (UniProt P52333).
T1 sequence (whole entry): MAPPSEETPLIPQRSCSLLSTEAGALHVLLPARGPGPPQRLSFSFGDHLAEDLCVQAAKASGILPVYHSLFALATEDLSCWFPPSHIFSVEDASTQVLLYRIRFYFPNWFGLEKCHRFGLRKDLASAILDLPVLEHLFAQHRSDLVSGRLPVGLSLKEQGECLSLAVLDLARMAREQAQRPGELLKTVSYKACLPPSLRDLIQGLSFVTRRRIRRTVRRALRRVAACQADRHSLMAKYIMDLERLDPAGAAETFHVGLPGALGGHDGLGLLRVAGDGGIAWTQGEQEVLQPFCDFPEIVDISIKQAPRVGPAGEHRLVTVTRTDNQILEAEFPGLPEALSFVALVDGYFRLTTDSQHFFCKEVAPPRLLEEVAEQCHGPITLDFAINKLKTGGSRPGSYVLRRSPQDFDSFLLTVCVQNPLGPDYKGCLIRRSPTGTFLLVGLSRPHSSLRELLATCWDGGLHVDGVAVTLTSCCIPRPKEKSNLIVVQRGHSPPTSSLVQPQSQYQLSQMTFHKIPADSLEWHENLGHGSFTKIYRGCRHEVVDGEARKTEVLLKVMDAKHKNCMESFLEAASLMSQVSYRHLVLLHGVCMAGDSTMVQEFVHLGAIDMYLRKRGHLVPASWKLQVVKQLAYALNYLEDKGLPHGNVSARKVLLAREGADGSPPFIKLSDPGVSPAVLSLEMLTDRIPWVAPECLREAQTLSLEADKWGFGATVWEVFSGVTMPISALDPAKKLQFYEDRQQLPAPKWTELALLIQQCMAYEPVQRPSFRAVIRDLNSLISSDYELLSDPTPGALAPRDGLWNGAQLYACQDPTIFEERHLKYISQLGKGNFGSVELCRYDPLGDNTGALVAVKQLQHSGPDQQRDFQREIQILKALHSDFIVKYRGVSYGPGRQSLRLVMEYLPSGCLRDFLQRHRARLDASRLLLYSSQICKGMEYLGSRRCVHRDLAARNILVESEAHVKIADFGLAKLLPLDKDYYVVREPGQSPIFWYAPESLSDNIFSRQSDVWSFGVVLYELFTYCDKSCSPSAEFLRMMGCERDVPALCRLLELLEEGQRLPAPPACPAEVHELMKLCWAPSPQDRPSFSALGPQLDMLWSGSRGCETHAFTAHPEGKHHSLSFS
Description: Inhibition of JAK3 at 10 uM by HTRF assay relative to control. In a few lines: (§1)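 HTRF kinase assay, one panel of kinases. Inhibitor stock 50 µM in 100% DMSO; tested at 10 µM. ATP and substrate at final levels near Km. Final buffer: 50 mM Hepes/NaOH pH 7.4, 40 µM Na3VO4, 0.005% Tween-20, 1 mM DTT, MnCl2 or MgCl2 at kinase-dependent levels. Started by adding ATP/substrate. Reaction run at room temperature, time varied by kinase. Detection mix in 50 mM Hepes pH 7.4, 0.1% BSA, 150 mM KF, incubated ≥1 h at room temperature. Activity expressed as % of uninhibited control; n=2.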

For assay [2], the target named is T2, Calcium/calmodulin-dependent protein kinase type IV (Homo sapiens) (UniProt Q16566).
T2 sequence (whole entry): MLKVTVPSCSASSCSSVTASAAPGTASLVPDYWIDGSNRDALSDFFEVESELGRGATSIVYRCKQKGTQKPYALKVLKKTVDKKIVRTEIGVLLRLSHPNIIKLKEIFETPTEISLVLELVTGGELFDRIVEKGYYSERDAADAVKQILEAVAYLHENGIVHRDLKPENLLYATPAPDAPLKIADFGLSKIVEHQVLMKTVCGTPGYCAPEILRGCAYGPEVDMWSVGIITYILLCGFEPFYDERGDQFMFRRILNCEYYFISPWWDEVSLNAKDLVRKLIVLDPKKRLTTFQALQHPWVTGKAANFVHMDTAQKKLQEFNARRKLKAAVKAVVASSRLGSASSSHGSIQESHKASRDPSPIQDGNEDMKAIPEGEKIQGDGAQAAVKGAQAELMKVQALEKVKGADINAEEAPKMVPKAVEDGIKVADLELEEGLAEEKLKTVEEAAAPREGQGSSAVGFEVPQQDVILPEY
Description: Inhibition of CaMK4 at 10 uM by HTRF assay relative to control. An outline of the steps:
as §1

For assay [3], the target named is Mitogen-activated protein kinase 14 (Homo sapiens) (UniProt Q16539). Put plainly: Inhibition of p38alpha at 10 uM by HTRF assay relative to control. An outline of the steps:
as §1

The target in assay [4] is Mitogen-activated protein kinase 9 (Homo sapiens) (UniProt P45984). Put plainly: Inhibition of JNK2 at 10 uM by HTRF assay relative to control. An outline of the steps:
as §1

The target in assay [5] is Vascular endothelial growth factor receptor 1 (Homo sapiens) (UniProt P17948). Put plainly: Inhibition of FLT1 at 10 uM by HTRF assay relative to control. An outline of the steps:
as §1

The target in assay [6] is Cyclin-dependent kinase 2 (Homo sapiens) (UniProt P24941). Description: Inhibition of CDK2 at 10 uM by HTRF assay relative to control. An outline of the steps: as §1
A short description of assay [7]: Inhibition of IRK at 10 uM by HTRF assay relative to control. An outline of the steps: as §1
Assay [8] addresses Epidermal growth factor receptor (Homo sapiens) (UniProt P00533). Put plainly: Inhibition of EGFR at 10 uM by HTRF assay relative to control. An outline of the steps:
as §1

Assay [9] addresses T3, Mitogen-activated protein kinase 12 (Homo sapiens) (UniProt P53778).
T3 sequence (whole entry): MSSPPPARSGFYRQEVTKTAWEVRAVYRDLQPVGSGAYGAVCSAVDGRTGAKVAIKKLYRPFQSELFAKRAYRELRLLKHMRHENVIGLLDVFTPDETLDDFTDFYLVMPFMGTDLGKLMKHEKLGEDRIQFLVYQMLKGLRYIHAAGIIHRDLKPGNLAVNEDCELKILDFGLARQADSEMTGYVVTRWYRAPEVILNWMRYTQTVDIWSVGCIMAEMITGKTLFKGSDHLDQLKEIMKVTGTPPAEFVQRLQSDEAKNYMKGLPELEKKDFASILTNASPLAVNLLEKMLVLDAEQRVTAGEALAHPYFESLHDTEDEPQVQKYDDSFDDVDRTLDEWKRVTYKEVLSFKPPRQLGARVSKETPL
Put plainly: Inhibition of p38-gamma at 10 uM by HTRF assay relative to control. In a few lines:
as §1

In assay [10] the target is Proto-oncogene tyrosine-protein kinase Src (Homo sapiens) (UniProt P12931). Put plainly: Inhibition of Src at 10 uM by HTRF assay relative to control. In a few lines:
as §1

For assay [11], the target named is Protein-tyrosine kinase 6 (Homo sapiens) (UniProt Q13882). Put plainly: Inhibition of Brk at 10 uM by HTRF assay relative to control. In a few lines:
as §1

Sequence of Epidermal growth factor receptor (Homo sapiens) (P00533 whole entry): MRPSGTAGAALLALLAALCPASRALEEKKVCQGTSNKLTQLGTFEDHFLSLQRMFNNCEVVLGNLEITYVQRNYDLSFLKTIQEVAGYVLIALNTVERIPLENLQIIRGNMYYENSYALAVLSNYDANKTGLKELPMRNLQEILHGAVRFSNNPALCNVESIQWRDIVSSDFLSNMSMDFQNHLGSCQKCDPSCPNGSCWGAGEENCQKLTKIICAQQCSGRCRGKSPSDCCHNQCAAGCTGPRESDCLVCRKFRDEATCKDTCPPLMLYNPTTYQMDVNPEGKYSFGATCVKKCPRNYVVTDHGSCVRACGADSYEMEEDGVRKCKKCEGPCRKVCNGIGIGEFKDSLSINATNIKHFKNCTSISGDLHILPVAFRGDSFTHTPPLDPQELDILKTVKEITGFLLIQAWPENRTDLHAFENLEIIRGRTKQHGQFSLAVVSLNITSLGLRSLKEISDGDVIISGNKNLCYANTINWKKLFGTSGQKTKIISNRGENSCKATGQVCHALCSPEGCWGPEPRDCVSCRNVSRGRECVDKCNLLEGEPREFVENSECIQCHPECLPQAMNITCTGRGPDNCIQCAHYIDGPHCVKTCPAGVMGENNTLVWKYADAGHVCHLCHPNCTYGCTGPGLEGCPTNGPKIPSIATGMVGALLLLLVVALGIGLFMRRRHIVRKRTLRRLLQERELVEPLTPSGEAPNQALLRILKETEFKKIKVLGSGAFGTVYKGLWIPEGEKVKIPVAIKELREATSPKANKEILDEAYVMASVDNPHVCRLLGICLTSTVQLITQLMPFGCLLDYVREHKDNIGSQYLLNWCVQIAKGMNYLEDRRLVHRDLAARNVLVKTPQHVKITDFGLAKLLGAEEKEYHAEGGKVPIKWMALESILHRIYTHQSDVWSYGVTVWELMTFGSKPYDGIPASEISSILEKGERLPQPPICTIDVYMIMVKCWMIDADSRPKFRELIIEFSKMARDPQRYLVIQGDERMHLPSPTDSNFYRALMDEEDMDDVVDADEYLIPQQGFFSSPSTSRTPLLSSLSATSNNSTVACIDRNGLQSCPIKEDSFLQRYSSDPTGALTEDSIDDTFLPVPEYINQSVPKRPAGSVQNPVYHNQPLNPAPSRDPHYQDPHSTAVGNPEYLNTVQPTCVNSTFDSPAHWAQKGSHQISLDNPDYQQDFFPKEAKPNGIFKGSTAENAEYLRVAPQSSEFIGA
Sequence of Proto-oncogene tyrosine-protein kinase Src (Homo sapiens) (P12931 2-536 limits assumed): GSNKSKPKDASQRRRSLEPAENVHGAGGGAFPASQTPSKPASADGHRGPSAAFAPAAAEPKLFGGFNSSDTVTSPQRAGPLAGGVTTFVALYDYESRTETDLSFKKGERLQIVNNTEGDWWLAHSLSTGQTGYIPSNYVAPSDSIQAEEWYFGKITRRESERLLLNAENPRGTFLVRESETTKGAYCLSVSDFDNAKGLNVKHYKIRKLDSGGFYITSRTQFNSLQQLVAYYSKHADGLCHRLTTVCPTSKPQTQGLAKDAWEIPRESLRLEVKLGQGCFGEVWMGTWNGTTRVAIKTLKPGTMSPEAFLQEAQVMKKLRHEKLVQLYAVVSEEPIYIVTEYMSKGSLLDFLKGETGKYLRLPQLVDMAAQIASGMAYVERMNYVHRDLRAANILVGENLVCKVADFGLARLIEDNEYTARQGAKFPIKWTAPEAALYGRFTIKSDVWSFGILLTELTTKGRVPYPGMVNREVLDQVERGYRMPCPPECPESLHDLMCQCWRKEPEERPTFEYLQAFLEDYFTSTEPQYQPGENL
Sequence of Vascular endothelial growth factor receptor 1 (Homo sapiens) (P17948 whole entry): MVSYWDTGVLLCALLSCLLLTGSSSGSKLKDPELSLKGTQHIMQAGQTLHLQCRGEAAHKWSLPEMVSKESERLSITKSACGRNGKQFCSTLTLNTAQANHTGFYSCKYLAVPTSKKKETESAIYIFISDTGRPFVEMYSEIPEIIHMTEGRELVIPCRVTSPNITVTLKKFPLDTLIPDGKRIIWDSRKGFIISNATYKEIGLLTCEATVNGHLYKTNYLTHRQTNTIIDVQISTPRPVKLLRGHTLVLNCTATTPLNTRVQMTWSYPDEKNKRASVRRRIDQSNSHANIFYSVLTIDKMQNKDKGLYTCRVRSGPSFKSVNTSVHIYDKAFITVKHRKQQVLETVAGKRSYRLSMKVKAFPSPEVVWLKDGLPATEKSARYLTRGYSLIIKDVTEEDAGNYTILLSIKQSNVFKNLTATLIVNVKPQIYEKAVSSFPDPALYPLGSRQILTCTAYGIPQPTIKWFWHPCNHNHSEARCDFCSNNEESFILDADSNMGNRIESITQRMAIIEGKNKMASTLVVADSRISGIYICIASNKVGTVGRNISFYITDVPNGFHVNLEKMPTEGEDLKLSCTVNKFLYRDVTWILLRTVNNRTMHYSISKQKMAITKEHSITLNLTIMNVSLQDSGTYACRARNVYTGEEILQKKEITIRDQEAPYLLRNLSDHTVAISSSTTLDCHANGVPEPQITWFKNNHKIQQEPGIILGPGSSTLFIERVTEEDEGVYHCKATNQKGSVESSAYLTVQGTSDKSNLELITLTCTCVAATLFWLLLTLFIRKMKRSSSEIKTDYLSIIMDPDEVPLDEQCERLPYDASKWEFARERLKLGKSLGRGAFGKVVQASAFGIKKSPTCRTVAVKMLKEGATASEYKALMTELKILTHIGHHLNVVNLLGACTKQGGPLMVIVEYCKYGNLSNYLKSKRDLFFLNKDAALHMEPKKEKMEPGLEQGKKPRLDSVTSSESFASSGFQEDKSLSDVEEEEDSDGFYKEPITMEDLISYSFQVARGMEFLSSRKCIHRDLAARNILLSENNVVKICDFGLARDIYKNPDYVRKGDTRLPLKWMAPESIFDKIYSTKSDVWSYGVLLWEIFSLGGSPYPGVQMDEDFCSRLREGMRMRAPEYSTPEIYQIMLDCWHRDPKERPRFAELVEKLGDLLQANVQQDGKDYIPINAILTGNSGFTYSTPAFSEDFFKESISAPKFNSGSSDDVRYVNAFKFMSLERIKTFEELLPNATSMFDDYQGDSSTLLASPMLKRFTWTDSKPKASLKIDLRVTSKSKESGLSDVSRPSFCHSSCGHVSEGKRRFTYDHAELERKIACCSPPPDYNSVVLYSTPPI
Sequence of Mitogen-activated protein kinase 9 (Homo sapiens) (P45984 whole entry, looked up): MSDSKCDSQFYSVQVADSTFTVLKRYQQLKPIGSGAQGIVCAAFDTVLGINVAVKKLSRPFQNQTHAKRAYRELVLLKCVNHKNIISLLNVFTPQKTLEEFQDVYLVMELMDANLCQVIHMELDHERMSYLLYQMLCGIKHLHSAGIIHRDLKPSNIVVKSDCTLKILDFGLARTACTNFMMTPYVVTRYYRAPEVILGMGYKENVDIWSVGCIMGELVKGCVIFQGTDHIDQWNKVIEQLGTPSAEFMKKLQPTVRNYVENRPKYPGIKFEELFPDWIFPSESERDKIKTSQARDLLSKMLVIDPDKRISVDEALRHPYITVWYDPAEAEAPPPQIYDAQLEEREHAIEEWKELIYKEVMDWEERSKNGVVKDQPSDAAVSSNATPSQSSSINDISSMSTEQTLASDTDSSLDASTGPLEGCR
Sequence of Mitogen-activated protein kinase 14 (Homo sapiens) (Q16539 whole entry): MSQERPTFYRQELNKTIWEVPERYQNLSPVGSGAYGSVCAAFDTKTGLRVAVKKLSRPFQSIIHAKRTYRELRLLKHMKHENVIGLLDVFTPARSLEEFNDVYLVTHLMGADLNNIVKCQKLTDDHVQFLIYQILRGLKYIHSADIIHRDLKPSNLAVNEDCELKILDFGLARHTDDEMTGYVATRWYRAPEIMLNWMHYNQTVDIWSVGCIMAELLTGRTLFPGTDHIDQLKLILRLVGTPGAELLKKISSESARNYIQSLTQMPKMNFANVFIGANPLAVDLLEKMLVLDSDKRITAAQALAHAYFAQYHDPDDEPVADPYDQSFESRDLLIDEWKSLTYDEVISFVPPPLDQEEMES
Sequence of Protein-tyrosine kinase 6 (Homo sapiens) (Q13882 whole entry, looked up): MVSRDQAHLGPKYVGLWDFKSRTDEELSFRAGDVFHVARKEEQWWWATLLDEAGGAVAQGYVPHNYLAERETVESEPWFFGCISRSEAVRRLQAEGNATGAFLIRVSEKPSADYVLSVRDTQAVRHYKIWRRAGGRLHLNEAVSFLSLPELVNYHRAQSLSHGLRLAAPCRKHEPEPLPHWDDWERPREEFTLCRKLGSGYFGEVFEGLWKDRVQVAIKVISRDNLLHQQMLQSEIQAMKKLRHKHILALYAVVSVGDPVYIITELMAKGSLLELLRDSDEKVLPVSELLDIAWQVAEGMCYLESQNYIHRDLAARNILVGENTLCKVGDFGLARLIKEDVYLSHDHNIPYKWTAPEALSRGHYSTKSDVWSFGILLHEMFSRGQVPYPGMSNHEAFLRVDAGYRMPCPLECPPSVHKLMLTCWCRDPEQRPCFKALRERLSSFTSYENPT

Regarding `COC[C@@H]1CCCN1C(=O)[C@@H]1CCCN1c1nccc(Nc2ccccc2)n1`, the inhibition in assay [1] amounted to 1%; in assay [2], 0%; in [3], 0%; in [4] it was 4%; in assay [5], 1%; in assay [6], 0%. The inhibition worked out at 0% in assay [7]; 0% in assay [8]; 4% in [9]; 0% in [10]; 5% in assay [11].
For `COc1cccc(Nc2cc(N3CCC[C@H]3C(=O)NCCN3CCCCC3)nc(N)n2)c1`, the inhibition in assay [1] amounted to 0%; in [2], 0%; in [3], 0%; in assay [4] it was 3%; in assay [5], 13%; in assay [6], 12%. In addition, the inhibition in [7] is 0%; in assay [8] it was 0%; in assay [9], 0%; in assay [10], 1%; in assay [11] it was 7%.
In the case of `Nc1nc(N2CCOCC2)cc(N2CCC(C(=O)NCc3cccs3)CC2)n1`, the inhibition in assay [1] came out at 0%; in assay [2], 0%; in assay [3], 8%; in assay [4], 3%; in assay [5], 0%; in assay [6], 14%. Further, the inhibition in assay [7] came to 0%; in assay [8], 0%; in assay [9] it was 0%; in assay [10], 3%; in [11], 15%.
For the molecule `COc1ccc(NC(=O)Cc2ccc(Nc3cc(N(C)c4cccc(C)c4)ncn3)cc2)cn1`, the inhibition in [1] is 4%; in assay [2], 0%; in assay [3], 2%; in assay [4], 2%; in assay [5], 20%; in [6], 6%. In addition, the inhibition is 0% in assay [7]; 62% in [8]; 1% in [9]; 1% in assay [10]; 4% in assay [11].
For the molecule `Cc1cccc(N(C)c2cc(Nc3cccc(C(=O)NCc4ccc(N(C)C)cc4)c3)ncn2)c1`, the inhibition in assay [1] turned out to be 11%; in [2] it was 0%; in assay [3], 0%; in assay [4], 4%; in assay [5] it was 21%; in assay [6], 1%. The inhibition came to 0% in [7]; 97% in assay [8]; 0% in assay [9]; 4% in assay [10]; 3% in assay [11].
As to `COc1cccc(Nc2cc(Nc3cccc(C(=O)N(C)CCc4ccccn4)c3)nc(N)n2)c1`, the inhibition was found to be 18% in [1]; 0% in assay [2]; 5% in [3]; 9% in assay [4]; 15% in assay [5]; 1% in [6]. In addition, the inhibition in [7] turned out to be 6%; in assay [8] it was 36%; in assay [9], 3%; in assay [10], 6%; in [11], 21%.
In the case of `O=C(C1CCN(c2nccc(Nc3ccccc3)n2)CC1)N1CC[C@@H](O)C1`, the inhibition in [1] was 0%; in assay [2] it was 0%; in assay [3], 0%; in assay [4], 5%; in assay [5], 6%; in assay [6], 5%. The inhibition in [7] was 0%; in assay [8] it was 0%; in assay [9], 0%; in assay [10] it was 4%; in assay [11], 4%.
With `Cc1cccc(N(C)c2cc(Nc3cccc(C(=O)N(CC(C)C)CC(C)C)c3)ncn2)c1`, the inhibition in [1] was determined as 0%; in assay [2], 0%; in [3] it was 0%; in [4] it was 3%; in assay [5], 5%; in [6], 6%. In addition, the inhibition was determined as 0% in assay [7]; 84% in [8]; 2% in [9]; 2% in assay [10]; 7% in [11].
Consider `CN(C)CC(C)(C)CNC(=O)c1cccc(Nc2nccc(Nc3ccc4ncsc4c3)n2)c1`, for which the inhibition in [1] came out at 91%; in assay [2] it was 16%; in [3], 23%; in [4] it was 88%; in [5], 39%; in [6] it was 24%. Besides, the inhibition in [7] was determined as 87%; in [8], 16%; in [9], 9%; in assay [10], 99%; in assay [11] it was 97%.
Turning to `CN(C)CC(C)(C)CNC(=O)[C@@H]1CCCN1c1nccc(Nc2ccccc2)n1`, the inhibition in assay [1] is 0%; in assay [2] it was 0%; in assay [3], 0%; in assay [4] it was 2%; in [5] it was 12%; in [6], 9%. The inhibition in assay [7] stood at 0%; in assay [8], 0%; in assay [9], 2%; in [10], 0%; in assay [11] it was 4%.
Consider `COC(=O)C(CO)NC(=O)[C@@H]1CCCN1c1nccc(Oc2cccc(C)c2)n1` (stereo partly drawn), for which the inhibition in [1] was 0%; in assay [2] it was 0%; in assay [3] it was 7%; in assay [4], 8%; in [5], 0%; in assay [6], 6%. Further, the inhibition was 0% in assay [7]; 0% in assay [8]; 0% in assay [9]; 0% in [10]; 13% in assay [11].
On to `O=C(c1nc(SCc2ccc(Cl)cc2)n2ccccc12)N1CCN(c2cc(Nc3cccc(Br)c3)ncn2)CC1`, for which the inhibition in assay [1] came out at 0%; in assay [2] it was 0%; in assay [3] it was 6%; in [4], 3%; in assay [5], 0%; in assay [6] it was 5%. Further, the inhibition in [7] turned out to be 0%; in assay [8], 0%; in assay [9] it was 0%; in assay [10] it was 2%; in assay [11], 24%.
For `Cc1ccc(CN2CCN(c3nccc(C(C#N)c4ccccn4)n3)CC2)cc1` (stereo not drawn), the inhibition in assay [1] is 10%; in assay [2] it was 0%; in assay [3], 2%; in assay [4] it was 3%; in [5] it was 0%; in [6], 7%. Also, the inhibition in assay [7] is 0%; in assay [8], 0%; in [9], 0%; in [10], 4%; in assay [11], 0%.
